ChEMBL document CHEMBL1137180, “Synthesis and structure-activity relationship of a novel sulfone series of TNF-alpha converting enzyme inhibitors” (Bioorg Med Chem Lett, 2004)
pIC50, pKi: −log10 of the molar value.

What was measured:
[1] = biological target: Disintegrin and metalloproteinase domain-containing protein 17 (Homo sapiens, UniProt P78536); experiment: Effect on TNF-Alpha release in LPS-stimulated human whole blood assay; format: functional, tissue-based
Interstitial collagenase = biological target: T1, Interstitial collagenase (Homo sapiens, UniProt P03956); experiment: Inhibition of Matrix metalloprotease-1 (MMP-1)
T1 sequence (P03956 whole entry): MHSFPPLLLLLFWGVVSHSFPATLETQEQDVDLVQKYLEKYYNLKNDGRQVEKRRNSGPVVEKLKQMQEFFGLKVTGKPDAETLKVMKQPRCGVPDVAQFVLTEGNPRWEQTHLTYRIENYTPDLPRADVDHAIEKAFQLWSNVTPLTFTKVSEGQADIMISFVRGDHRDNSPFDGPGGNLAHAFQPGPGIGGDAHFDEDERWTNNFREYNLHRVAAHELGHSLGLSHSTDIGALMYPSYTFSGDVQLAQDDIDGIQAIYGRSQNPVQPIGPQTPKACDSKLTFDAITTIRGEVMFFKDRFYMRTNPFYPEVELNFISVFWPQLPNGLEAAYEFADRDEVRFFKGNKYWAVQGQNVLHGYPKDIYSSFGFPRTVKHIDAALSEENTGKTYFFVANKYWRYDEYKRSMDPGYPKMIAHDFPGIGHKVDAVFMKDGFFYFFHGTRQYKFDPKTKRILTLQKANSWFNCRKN
Summary of the method: (§1)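 Inhibition is reported as Ki (nM) against each isolated MMP. Each value comes from a single determination, with no replicates.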

Collagenase 3 = Collagenase 3 (Homo sapiens, UniProt P45452); experiment: Inhibition of Matrix metalloprotease-13 (MMP-13); summary of the method: as §1
[2] = biological target: Disintegrin and metalloproteinase domain-containing protein 17 (Sus scrofa, UniProt O77636); experiment: Inhibition of porcine Tumor necrosis factor- alpha converting enzyme (TACE, ADAM17)
[3] = biological target: 72 kDa type IV collagenase (Homo sapiens, UniProt P08253); experiment: inhibition of Matrix metalloprotease-2 (MMP-2); summary of the method: as §1
[4] = biological target: Matrix metalloproteinase-9 (Homo sapiens, UniProt P14780); experiment: Inhibition of Matrix metalloprotease-9 (MMP-9); summary of the method: as §1
Caco-2 = experiment: Permeability action in Caco-2 cells; format: functional, Homo sapiens
Mus musculus = experiment: Compound was tested for anti TNF-alpha activity using LPS mouse model at 5 mg/kg p.o.; format: functional; details: route oral

Sequence of 72 kDa type IV collagenase (P08253 whole entry): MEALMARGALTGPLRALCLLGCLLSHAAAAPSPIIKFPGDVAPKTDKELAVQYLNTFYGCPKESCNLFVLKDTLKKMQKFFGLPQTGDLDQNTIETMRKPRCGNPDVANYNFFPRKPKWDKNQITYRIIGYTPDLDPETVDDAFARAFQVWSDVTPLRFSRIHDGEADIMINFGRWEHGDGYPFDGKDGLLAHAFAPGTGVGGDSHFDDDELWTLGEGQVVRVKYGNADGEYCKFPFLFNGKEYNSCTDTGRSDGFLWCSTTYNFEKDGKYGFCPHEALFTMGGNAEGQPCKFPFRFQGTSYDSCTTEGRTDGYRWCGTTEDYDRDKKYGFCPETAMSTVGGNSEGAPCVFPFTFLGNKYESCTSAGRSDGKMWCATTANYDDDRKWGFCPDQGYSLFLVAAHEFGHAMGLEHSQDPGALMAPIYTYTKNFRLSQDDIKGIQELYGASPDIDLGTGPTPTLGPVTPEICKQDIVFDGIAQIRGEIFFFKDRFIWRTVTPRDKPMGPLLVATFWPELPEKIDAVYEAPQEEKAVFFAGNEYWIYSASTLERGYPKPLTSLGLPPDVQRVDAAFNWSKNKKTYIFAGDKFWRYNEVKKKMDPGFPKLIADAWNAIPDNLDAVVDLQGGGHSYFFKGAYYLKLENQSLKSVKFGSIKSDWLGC
Sequence of Disintegrin and metalloproteinase domain-containing protein 17 (Homo sapiens, UniProt P78536) (P78536 whole entry, the tested form may be a part): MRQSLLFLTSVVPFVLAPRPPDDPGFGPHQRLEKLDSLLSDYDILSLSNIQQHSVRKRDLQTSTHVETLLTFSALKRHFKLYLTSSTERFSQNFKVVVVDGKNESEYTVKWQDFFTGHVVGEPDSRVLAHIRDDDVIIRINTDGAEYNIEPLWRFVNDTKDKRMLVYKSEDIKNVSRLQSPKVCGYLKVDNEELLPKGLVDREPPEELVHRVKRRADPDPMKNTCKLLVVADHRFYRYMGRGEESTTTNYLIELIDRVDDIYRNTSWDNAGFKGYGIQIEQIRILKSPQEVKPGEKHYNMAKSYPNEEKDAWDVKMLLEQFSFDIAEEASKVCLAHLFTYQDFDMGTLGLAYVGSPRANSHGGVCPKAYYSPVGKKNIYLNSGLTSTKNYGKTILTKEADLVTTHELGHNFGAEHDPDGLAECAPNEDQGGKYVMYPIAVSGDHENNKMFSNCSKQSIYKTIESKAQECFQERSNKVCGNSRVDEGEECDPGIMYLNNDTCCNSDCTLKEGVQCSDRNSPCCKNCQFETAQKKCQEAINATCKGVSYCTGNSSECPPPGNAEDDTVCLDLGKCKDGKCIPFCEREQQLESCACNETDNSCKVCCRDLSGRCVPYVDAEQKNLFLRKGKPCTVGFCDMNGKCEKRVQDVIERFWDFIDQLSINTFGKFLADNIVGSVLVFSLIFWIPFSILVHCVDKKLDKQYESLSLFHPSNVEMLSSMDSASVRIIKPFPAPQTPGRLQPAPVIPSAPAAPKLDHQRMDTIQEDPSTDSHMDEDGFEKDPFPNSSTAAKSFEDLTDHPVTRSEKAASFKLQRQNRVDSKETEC
Sequence of Disintegrin and metalloproteinase domain-containing protein 17 (Sus scrofa, UniProt O77636) (O77636 whole entry, the tested form may be a part): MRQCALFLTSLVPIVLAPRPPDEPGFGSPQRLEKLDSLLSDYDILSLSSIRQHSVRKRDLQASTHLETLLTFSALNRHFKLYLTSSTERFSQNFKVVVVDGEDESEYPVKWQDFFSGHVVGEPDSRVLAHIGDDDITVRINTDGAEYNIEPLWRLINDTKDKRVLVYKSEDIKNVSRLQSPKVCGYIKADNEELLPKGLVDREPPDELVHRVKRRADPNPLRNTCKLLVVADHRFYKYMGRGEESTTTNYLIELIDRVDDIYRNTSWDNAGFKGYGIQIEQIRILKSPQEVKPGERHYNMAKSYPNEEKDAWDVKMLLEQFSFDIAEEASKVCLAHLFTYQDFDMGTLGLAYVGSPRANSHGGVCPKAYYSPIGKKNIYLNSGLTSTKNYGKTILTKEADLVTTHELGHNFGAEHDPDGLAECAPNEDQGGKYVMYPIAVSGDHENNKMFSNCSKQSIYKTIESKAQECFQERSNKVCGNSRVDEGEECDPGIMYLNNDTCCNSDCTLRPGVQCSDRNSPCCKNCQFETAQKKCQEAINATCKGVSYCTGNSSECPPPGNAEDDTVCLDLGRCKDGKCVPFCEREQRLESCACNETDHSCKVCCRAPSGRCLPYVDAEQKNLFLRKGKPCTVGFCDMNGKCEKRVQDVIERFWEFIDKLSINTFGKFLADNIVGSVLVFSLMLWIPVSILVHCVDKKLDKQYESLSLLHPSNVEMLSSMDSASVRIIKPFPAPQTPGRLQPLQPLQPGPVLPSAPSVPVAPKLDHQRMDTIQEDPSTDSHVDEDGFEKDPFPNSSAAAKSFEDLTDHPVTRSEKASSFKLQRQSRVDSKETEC
Sequence of Matrix metalloproteinase-9 (P14780 whole entry): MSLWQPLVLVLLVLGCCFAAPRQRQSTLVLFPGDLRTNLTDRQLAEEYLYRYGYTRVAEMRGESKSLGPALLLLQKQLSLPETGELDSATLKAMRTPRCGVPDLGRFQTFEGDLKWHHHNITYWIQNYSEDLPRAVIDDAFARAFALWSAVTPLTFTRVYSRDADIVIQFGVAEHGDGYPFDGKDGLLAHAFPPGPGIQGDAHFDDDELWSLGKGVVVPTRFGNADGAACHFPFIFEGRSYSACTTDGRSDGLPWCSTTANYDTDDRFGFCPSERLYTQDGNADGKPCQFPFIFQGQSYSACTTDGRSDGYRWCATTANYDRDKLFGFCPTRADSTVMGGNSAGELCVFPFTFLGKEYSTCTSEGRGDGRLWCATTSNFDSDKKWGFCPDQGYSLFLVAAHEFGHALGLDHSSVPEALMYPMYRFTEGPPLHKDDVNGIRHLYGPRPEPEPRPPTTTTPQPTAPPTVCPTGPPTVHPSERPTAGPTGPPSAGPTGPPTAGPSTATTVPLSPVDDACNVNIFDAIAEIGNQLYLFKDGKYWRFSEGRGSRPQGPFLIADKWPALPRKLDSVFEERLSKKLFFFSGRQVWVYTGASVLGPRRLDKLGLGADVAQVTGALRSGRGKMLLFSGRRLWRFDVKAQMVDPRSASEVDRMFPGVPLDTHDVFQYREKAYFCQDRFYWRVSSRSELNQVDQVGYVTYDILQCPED

Row | SMILES | pIC50 [1] | pKi (Interstitial collagenase) | pKi (Collagenase 3) | pIC50 [2] | pKi [3] | pKi [4] | Caco-2 Papp (Caco-2) [×10⁻⁶ cm/s] | inhibition in vivo at 5 mg/kg (Mus musculus) [%]
1 | Cc1cc(COc2ccc(S(=O)(=O)CC3(CC(=O)NO)CCCN3C)cc2)c2ccccc2n1 (stereo unspecified) | < 5.52 | < 5.31 | 5.49 | 8.54 | < 5.48 | < 5.68 | 1.6 | –
2 | Cc1cc(COc2ccc(S(=O)(=O)CC3CCNCC3C(=O)NO)cc2)c2ccccc2n1 (stereo unspecified) | 6.60 | < 5.31 | < 5.30 | > 8.82 | < 5.48 | < 5.68 | 0.1 | –
3 | Cc1cc(COc2ccc(S(=O)(=O)CC3(CC(=O)NO)CCCO3)cc2)c2ccccc2n1 (stereo unspecified) | 6.04 | < 5.31 | < 5.30 | 9.00 | < 5.48 | < 5.68 | 5 | 57
4 | Cc1cc(COc2ccc(S(=O)(=O)CC3NCCCC3C(=O)NO)cc2)c2ccccc2n1 (stereo unspecified) | 6.62 | < 5.31 | 6.12 | > 9.00 | < 5.48 | < 5.68 | 0.1 | –
5 | Cc1cc(COc2ccc(S(=O)(=O)CC3(CC(=O)NO)CCCCN3C)cc2)c2ccccc2n1 (stereo unspecified) | < 5.52 | < 5.31 | < 5.30 | 8.29 | < 5.48 | < 5.68 | 5.1 | –
6 | Cc1cc(COc2ccc(S(=O)(=O)CC3CN(C)CCC3C(=O)NO)cc2)c2ccccc2n1 (stereo unspecified) | 6.72 | < 5.31 | < 5.30 | > 8.72 | < 5.48 | < 5.68 | 0.1 | –
7 | Cc1cc(COc2ccc(S(=O)(=O)CC3(CC(=O)NO)CCCN(C(C)C)C3)cc2)c2ccccc2n1 (stereo unspecified) | 6.30 | < 5.31 | < 5.30 | 8.57 | < 5.48 | < 5.68 | 0.2 | –
8 | Cc1cc(COc2ccc(S(=O)(=O)CC3(CC(=O)NO)CCCC3)cc2)c2ccccc2n1 | 6.38 | < 5.31 | 6.09 | > 9.10 | 5.81 | 5.82 | 18 | –
9 | Cc1cc(COc2ccc(S(=O)(=O)CC3(CC(=O)NO)CCN(C(C)C)C3)cc2)c2ccccc2n1 (stereo unspecified) | 7.11 | < 5.31 | 6.19 | 8.80 | 5.88 | 5.68 | 0.2 | 37
10 | CCC(C)N1CCCCC1(CC(=O)NO)CS(=O)(=O)c1ccc(OCc2cc(C)nc3ccccc23)cc1 (stereo unspecified) | – | < 5.31 | – | > 7.32 | < 5.48 | < 5.30 | – | –
11 | Cc1cc(COc2ccc(S(=O)(=O)CC3(CC(=O)NO)CCNC3)cc2)c2ccccc2n1 (stereo unspecified) | 7.12 | < 5.31 | 5.49 | 8.82 | < 5.48 | < 5.68 | 0.1 | 34
12 | Cc1cc(COc2ccc(S(=O)(=O)CC3(CC(=O)NO)CCCN3CC(C)C)cc2)c2ccccc2n1 (stereo unspecified) | – | < 5.31 | < 5.30 | 7.70 | 5.88 | < 5.68 | 0.7 | –
13 | Cc1cc(COc2ccc(S(=O)(=O)CC3(CC(=O)NO)CCNCC3)cc2)c2ccccc2n1 | – | < 5.31 | < 5.30 | 7.85 | < 5.48 | < 5.68 | 0.1 | 57
14 | Cc1cc(COc2ccc(S(=O)(=O)CC3(CC(=O)NO)CCOCC3)cc2)c2ccccc2n1 | 6.59 | < 5.31 | < 5.30 | > 9.00 | < 5.48 | < 5.68 | – | –
15 | Cc1cc(COc2ccc(S(=O)(=O)CC3CCN(C(C)C)CC3C(=O)NO)cc2)c2ccccc2n1 (stereo unspecified) | < 6.00 | < 5.31 | < 5.30 | > 7.96 | < 5.48 | < 5.68 | 0.65 | –
16 | Cc1cc(COc2ccc(S(=O)(=O)CC3(CC(=O)NO)CCN(C)CC3)cc2)c2ccccc2n1 | 6.99 | < 5.31 | 5.58 | > 8.70 | < 5.48 | < 5.68 | 0.2 | –
17 | Cc1cc(COc2ccc(S(=O)(=O)CC3CCN(C)CC3C(=O)NO)cc2)c2ccccc2n1 (stereo unspecified) | 6.29 | < 5.31 | < 5.30 | 8.19 | < 5.48 | < 5.68 | 0.2 | –
18 | Cc1cc(COc2ccc(S(=O)(=O)CC3(CC(=O)NO)COC3)cc2)c2ccccc2n1 | 6.23 | < 5.31 | < 5.30 | 9.00 | < 5.48 | < 5.68 | – | –
19 | Cc1cc(COc2ccc(S(=O)(=O)CC3C(C(=O)NO)CCCN3C)cc2)c2ccccc2n1 (stereo unspecified) | < 5.52 | < 5.31 | < 5.30 | > 8.96 | < 5.48 | < 5.68 | – | –
20 | CC(=O)N1CCCC1(CC(=O)NO)CS(=O)(=O)c1ccc(OCc2cc(C)nc3ccccc23)cc1 (stereo unspecified) | – | < 5.31 | < 5.30 | 6.18 | < 5.48 | < 5.68 | 0.6 | –
21 | CCCCCN1CCC(CC(=O)NO)(CS(=O)(=O)c2ccc(OCc3cc(C)nc4ccccc34)cc2)C1 (stereo unspecified) | 6.38 | < 5.31 | 5.75 | 8.47 | < 5.48 | < 5.68 | – | 22
22 | Cc1cc(COc2ccc(S(=O)(=O)CC3(CC(=O)NO)CCCN3)cc2)c2ccccc2n1 (stereo unspecified) | 6.39 | < 5.31 | < 5.30 | 9.00 | < 5.48 | < 5.68 | 0.4 | 19
23 | Cc1cc(COc2ccc(S(=O)(=O)CC3(CC(=O)NO)CCCCC3)cc2)c2ccccc2n1 | 6.06 | < 5.31 | 5.92 | > 9.00 | 5.85 | < 5.68 | 22 | 59
24 | Cc1cc(COc2ccc(S(=O)(=O)CC3(CC(=O)NO)CCN(C)C3)cc2)c2ccccc2n1 (stereo unspecified) | 6.96 | < 5.31 | < 5.30 | 8.49 | < 5.48 | < 5.68 | 0.3 | 28
